Assay results reported in ChEMBL document CHEMBL1142446, “Discovery of 3-acetyl-4-hydroxy-2-pyranone derivatives and their difluoridoborate complexes as a novel class of HIV-1 integrase inhibitors” (Bioorg Med Chem, 2008).
Calls of active or inactive are those of the source. The rule behind the calls is not given here.

Tests used:
[1] = target: T1, Human immunodeficiency virus type 1 integrase (Human immunodeficiency virus 1, UniProt Q7ZJM1); experiment: Inhibition of wild-type HIV1 integrase 3'-end processing activity
How it was run: (§1)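 Recombinant wild-type HIV-1 integrase (200 nM final) preincubated with inhibitor for 30 min at 30 °C in 25 mM MOPS pH 7.2 with 50 mM NaCl, 7.5 mM MnCl2, 10% DMSO, BSA and thiols. Then 20 nM 5′-³²P-labeled 21-mer duplex substrate (21top/21bot) was added for 1 h. Quenched in formamide dye and resolved on denaturing 20% polyacrylamide–urea gel. Selectivity index = IC50(3′-processing)/IC50(strand transfer).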

[2] = target: T1, Human immunodeficiency virus type 1 integrase; experiment: Inhibition of wild-type HIV1 integrase strand transfer activity; how it was run: as §1
[3] = target: Human immunodeficiency virus type 1 integrase (Human immunodeficiency virus 1) (UniProt Q7ZJM1); experiment: Selectivity index, ratio of IC50 for wild-type HIV1 integrase 3'-end processing activity to IC50 for wild-type HIV1 integrase strand transfer activity; how it was run: as §1
[4] = Cytotoxicity against human HCT 116 cells after 72 hrs by MTT assay; format: cell-based; conditions: hct-116, 72 h
How it was run: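 HCT-116 monolayers were seeded at 8 × 10³ cells/well and attached overnight. Compounds in RPMI-1640 with 10% […] were added at a single final concentration of 10 and exposed for 72 h. MTT was then added for 4 h, crystals were dissolved in DMSO, and absorbance was read at 570 nm against blanks.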

HCT-116 (Homo sapiens) = experiment: Cytotoxicity against human HCT 116 cells by MTT assay

Sequence of Human immunodeficiency virus type 1 integrase (Human immunodeficiency virus 1) (Q7ZJM1 as listed by the source): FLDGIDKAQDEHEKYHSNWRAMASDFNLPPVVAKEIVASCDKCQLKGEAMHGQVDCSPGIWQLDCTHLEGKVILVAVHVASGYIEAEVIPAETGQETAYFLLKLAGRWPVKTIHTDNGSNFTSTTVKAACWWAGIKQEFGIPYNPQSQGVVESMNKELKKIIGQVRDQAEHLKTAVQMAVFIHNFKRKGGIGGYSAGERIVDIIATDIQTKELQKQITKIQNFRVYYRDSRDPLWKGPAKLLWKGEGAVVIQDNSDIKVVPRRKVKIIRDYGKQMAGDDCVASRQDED
T1 sequence (Q7ZJM1 whole entry): as the sequence (Q7ZJM1 as listed by the source) above

IC50 [1]	IC50 [2]	Ratio IC50 [3]	SMILES	Activity [4]	Activity (HCT-116 (Homo sapiens))
9 µM	16 µM	0.6	Cc1cc2c(c(=O)o1)C(/C=C/c1ccc(F)cc1)=[O+][B-](F)(F)O2	> 10 µM	
> 100 µM	> 100 µM		Cc1cc(O)c(C(=O)/C=C/c2ccc(Br)cc2)c(=O)o1	> 10 µM	
> 100 µM	100 µM		COc1ccc(Br)cc1/C=C/C(=O)c1c(O)cc(/C=C/c2ccc(N(C)C)cc2)oc1=O	> 10 µM	
> 100 µM	> 100 µM		COc1ccc(/C=C/C2=[O+][B-](F)(F)Oc3cc(/C=C/c4ccc(N(C)C)cc4)oc(=O)c32)cc1	> 10 µM	
11 µM	4 µM	2.5	COc1ccc(/C=C/C=C/C2=[O+][B-](F)(F)Oc3cc(C)oc(=O)c32)cc1	> 10 µM	inactive
> 100 µM	56 µM	> 1.8	Cc1cc2c(c(=O)o1)C(/C=C/c1ccc(N(C)C)cc1)=[O+][B-](F)(F)O2	> 10 µM	
> 100 µM	> 100 µM		COc1ccc(Br)cc1/C=C/C1=[O+][B-](F)(F)Oc2cc(/C=C/c3ccc(N(C)C)cc3)oc(=O)c21	> 10 µM	
> 100 µM	100 µM		Cc1cc2c(c(=O)o1)C(/C=C/C=C/c1ccc(N(C)C)cc1)=[O+][B-](F)(F)O2	> 10 µM	
> 100 µM	> 100 µM		Cc1cc(O)c(C(=O)/C=C/C=C/c2ccc(N(C)C)cc2)c(=O)o1	> 10 µM	
> 100 µM	> 100 µM		CN(C)c1ccc(/C=C/C(=O)c2c(O)cc(/C=C/c3ccc(N(C)C)cc3)oc2=O)cc1	> 10 µM	
65 µM	23 µM	2.8	Cc1cc(O)c(C(=O)/C=C/c2ccc(Br)s2)c(=O)o1	> 10 µM	
> 100 µM	> 100 µM		Cc1cc2c(c(=O)o1)C(/C=C/C=C1/N(C)c3ccccc3C1(C)C)=[O+][B-](F)(F)O2	> 10 µM	
> 100 µM	> 100 µM		CN(C)c1ccc(/C=C/C2=[O+][B-](F)(F)Oc3cc(/C=C/c4ccc(N(C)C)cc4)oc(=O)c32)cc1	> 10 µM	
> 100 µM	> 100 µM		Cc1cc(O)c(C(=O)/C=C/C=C2/N(C)c3ccccc3C2(C)C)c(=O)o1	> 10 µM	
> 100 µM	> 100 µM		COc1ccc(/C=C/C(=O)c2c(O)cc(/C=C/c3ccc(N(C)C)cc3)oc2=O)cc1	> 10 µM	
64 µM	> 100 µM	< 0.7	Cc1cc(O)c(C(=O)/C=C/c2ccc(F)cc2)c(=O)o1	> 10 µM	
13 µM	7 µM	1.9	CC[NH+](CC)CC.Cc1cc2c(c(=O)o1)C(/C=C/C=C1\O[B-](F)(F)Oc3cc(C)oc(=O)c31)=[O+][B-](F)(F)O2	> 10 µM	inactive
19 µM	11 µM	1.8	Cc1cc(O)c(C(=O)/C=C/c2ccc(N(C)C)s2)c(=O)o1	> 10 µM	
12 µM	4 µM	3.3	Cc1cc2c(c(=O)o1)C(/C=C/c1ccc(Br)cc1)=[O+][B-](F)(F)O2	> 10 µM	inactive
> 100 µM	39 µM	> 2.6	COc1ccc(/C=C/C=C/C(=O)c2c(O)cc(C)oc2=O)cc1	> 10 µM	
> 100 µM	> 100 µM		Cc1cc2c(c(=O)o1)C(/C=C/c1ccc(N(C)C)s1)=[O+][B-](F)(F)O2	> 10 µM	
9 µM	3 µM	3.2	Cc1cc2c(c(=O)o1)C(/C=C/c1ccc(Br)s1)=[O+][B-](F)(F)O2	> 10 µM	inactive
